Test results published in ChEMBL document CHEMBL1641604, “Application of p21 and klf2 reporter gene assays to identify selective histone deacetylase inhibitors for cancer therapy” (Bioorg Med Chem Lett, 2011).

What was measured:
[1] = system: HeLa; assay: Selectivity ratio for induction of p21 promoter gene in human HeLa cells to induction of klf2 promoter gene in human A204 cells at 3 uM; format: functional
[2] = system: HeLa; assay: Selectivity ratio for induction of p21 promoter gene in human HeLa cells to induction of klf2 promoter gene in human A204 cells at 10 uM; format: functional
[3] = system: HeLa; assay: Induction of p21 promoter gene in human HeLa cells assessed as percent induction activity at 3 uM relative to SNDX-275; format: functional
[4] = system: A204; assay: Induction of klf2 promoter gene in human A204 cells assessed as percent induction activity at 3 uM relative to SNDX-275; format: functional
[5] = system: A204; assay: Induction of klf2 promoter gene in human A204 cells assessed as percent induction activity at 10 uM relative to SNDX-275; format: functional
[6] = system: HeLa; assay: Induction of p21 promoter gene in human HeLa cells assessed as percent induction activity at 10 uM relative to SNDX-275; format: functional
[7] = biological target: Histone deacetylase 3 (Homo sapiens, UniProt O15379)
[8] = biological target: Histone deacetylase 1 (Homo sapiens, UniProt Q13547); assay: Inhibition of HDAC1
[9] = biological target: Histone deacetylase 2 (Homo sapiens, UniProt Q92769); assay: Inhibition of HDAC2
[10] = system: A204; assay: Antiproliferative activity against human A204 cells assessed as growth at 3 uM after 24 hrs; format: functional; conditions: A204, 24 h, read-out: Activity
In short: (§1)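 HeLa and A204 cells exposed to test agents at 3 or 10 µM for 24 h. Growth is expressed as percent of vehicle-treated control cells.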

[11] = system: HeLa; assay: Antiproliferative activity against human HeLa cells assessed as growth at 10 uM after 24 hrs; format: functional; conditions: read-out: Activity; in short: as §1
[12] = system: HeLa; assay: Antiproliferative activity against human HeLa cells assessed as growth at 3 uM after 24 hrs; format: functional; conditions: read-out: Activity; in short: as §1
[13] = system: A204; assay: Antiproliferative activity against human A204 cells assessed as growth at 10 uM after 24 hrs; format: functional; conditions: A204, 24 h, read-out: Activity; in short: as §1
[14] = system: U2OS; assay: Antiproliferative activity against human U2OS cells after 72 hrs by tetrazolium dye assay; format: functional
In short: (§2)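 Tetrazolium dye proliferation assay over 72 h, with half-log serial dilutions from 30 µM down to 100 nM. GI50 was derived from the dose-response.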

[15] = system: HCT-116; assay: Induction of acetylated H4 level in human HCT116 cells after 24 hrs; format: functional, cell-based
In short: (§3)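 HCT-116 cells treated for 24 h across a range of concentrations. Acetylated histone H4 and endogenous p21, or cell-cycle distribution, were assessed.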

[16] = system: HL-60; assay: Antiproliferative activity against human HL60 cells after 72 hrs by tetrazolium dye assay; format: functional; conditions: HL-60, 72 h; in short: as §2
[17] = system: HCT-116; assay: Induction of endogenous p21 level in human HCT116 cells after 24 hrs; format: functional, cell-based; in short: as §3
[18] = system: HeLa; assay: Antiproliferative activity against human HeLa cells after 72 hrs by tetrazolium dye assay; format: functional; in short: as §2
[19] = system: HepG2; assay: Antiproliferative activity against human HepG2 cells after 72 hrs by tetrazolium dye assay; format: functional; conditions: HepG2, 72 h; in short: as §2
[20] = system: HCT-116; assay: Antiproliferative activity against human HCT116 cells after 72 hrs by tetrazolium dye assay; format: functional; conditions: HCT-116, 72 h; in short: as §2
[21] = system: HCT-116; assay: Cell cycle arrest in human HCT116 cells after 24 hrs; format: functional, cell-based; in short: as §3
[22] = system: HCT-116; assay: Induction of apoptosis in human HCT116 cells after 48 hrs by annexin V/FACS analysis; format: functional, cell-based
In short: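 HCT-116 cells exposed for 48 h to several concentrations or vehicle. Apoptosis was scored as percent annexin V-positive cells by FACS.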

[23] = system: MCF7; assay: Antiproliferative activity against human MCF7 cells after 72 hrs by tetrazolium dye assay; format: functional; conditions: MCF7, 72 h; in short: as §2

Sequence of Histone deacetylase 1 (Q13547 whole entry): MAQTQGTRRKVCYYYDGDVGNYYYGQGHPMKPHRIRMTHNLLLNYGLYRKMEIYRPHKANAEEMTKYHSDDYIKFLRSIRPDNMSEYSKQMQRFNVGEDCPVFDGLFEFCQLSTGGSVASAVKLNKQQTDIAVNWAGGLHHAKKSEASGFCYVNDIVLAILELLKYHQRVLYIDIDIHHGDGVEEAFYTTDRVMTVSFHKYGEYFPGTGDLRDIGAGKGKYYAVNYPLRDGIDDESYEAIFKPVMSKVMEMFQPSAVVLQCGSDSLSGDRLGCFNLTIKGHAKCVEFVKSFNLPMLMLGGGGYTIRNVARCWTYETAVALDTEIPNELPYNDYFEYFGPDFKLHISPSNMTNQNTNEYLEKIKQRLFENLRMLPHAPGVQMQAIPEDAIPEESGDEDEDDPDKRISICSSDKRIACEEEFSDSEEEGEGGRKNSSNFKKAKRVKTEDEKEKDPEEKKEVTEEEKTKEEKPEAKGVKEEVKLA
Sequence of Histone deacetylase 2 (Q92769 whole entry): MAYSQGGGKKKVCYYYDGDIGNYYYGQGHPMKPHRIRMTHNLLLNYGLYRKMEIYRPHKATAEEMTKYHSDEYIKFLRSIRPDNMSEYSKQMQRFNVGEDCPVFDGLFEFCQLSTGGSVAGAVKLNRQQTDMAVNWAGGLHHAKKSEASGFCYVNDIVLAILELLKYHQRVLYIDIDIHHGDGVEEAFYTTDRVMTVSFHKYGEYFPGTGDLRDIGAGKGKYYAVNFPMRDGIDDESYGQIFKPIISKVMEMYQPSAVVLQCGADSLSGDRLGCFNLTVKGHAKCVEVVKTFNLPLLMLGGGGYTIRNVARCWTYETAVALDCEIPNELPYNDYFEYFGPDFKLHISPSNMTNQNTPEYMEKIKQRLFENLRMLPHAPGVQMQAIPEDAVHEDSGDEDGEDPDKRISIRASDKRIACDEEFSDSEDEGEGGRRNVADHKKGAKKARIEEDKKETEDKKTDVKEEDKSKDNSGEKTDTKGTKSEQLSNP
Sequence of Histone deacetylase 3 (O15379 whole entry): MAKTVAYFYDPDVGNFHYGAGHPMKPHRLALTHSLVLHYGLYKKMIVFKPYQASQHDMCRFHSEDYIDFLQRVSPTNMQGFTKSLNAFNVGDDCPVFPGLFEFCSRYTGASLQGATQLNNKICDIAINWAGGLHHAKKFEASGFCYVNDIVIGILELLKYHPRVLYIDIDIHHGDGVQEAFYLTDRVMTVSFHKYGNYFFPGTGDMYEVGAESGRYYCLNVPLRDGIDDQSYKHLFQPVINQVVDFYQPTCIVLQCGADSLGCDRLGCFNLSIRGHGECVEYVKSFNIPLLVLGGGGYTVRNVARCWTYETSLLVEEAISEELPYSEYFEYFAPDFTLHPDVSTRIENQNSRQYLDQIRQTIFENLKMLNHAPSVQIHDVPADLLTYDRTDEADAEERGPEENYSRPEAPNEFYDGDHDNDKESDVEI

| Structure (SMILES) | Activity [1] | Activity [2] | Activity [3] [%] | Activity [4] [%] | Activity [5] [%] | Activity [6] [%] | also measured |
| --- | --- | --- | --- | --- | --- | --- | --- |
| COCCNC(C(=O)Nc1ccc(C(F)(F)F)cc1)c1ccc(/C=C/C(=O)Nc2ccccc2N)cc1 (configuration not stated) | 0.8 | 1.1 | 36 | 45 | 56 | 64 | – |
| CN(CCN1CCOCC1)C(C(=O)Nc1ccc(C(F)(F)F)cc1)c1ccc(/C=C/C(=O)Nc2ccccc2N)cc1 (configuration not stated) | 1 | 1.5 | 72 | 70 | 82 | 121 | – |
| Nc1ccccc1NC(=O)/C=C/c1ccc(C(NCCN2CCCCC2)C(=O)Nc2ccc(-c3ccc(C(F)(F)F)c(F)c3)cc2)cc1 (configuration not stated) | 2.4 | 1.7 | 77 | 32 | 54 | 92 | – |
| Nc1ccccc1NC(=O)/C=C/c1ccc(C(NCCCN2CCOCC2)C(=O)Nc2ccc(C3CC3)cc2)cc1 (configuration not stated) | 1.7 | 1.9 | 117 | 70 | 95 | 178 | – |
| CN(C)CCNC(C(=O)Nc1ccc(OC(F)(F)F)cc1)c1ccc(/C=C/C(=O)Nc2ccccc2N)cc1 (configuration not stated) | 1.8 | 2.5 | 152 | 85 | 74 | 182 | – |
| CN(C)C(C(=O)Nc1ccc(C(F)(F)F)cc1)c1ccc(/C=C/C(=O)Nc2ccccc2N)cc1 (configuration not stated) | 0.5 | 1.3 | 24 | 45 | 33 | 43 | – |
| Nc1ccccc1NC(=O)/C=C/c1ccc(C(NCCC2CCOCC2)C(=O)Nc2ccc(C(F)(F)F)cc2)cc1 (configuration not stated) | 1 | 1.1 | 53 | 55 | 58 | 64 | IC50 [7]: 1000 nM; IC50 [8]: 200 nM; IC50 [9]: 800 nM |
| Nc1ccccc1NC(=O)/C=C/c1ccc(C(NCCCN2CCOCC2)C(=O)Nc2ccc(OC(F)(F)F)cc2)cc1 (configuration not stated) | 2.2 | 2.5 | 83 | 38 | 58 | 144 | – |
| CC(CNC(C(=O)Nc1ccc(OC(F)(F)F)cc1)c1ccc(/C=C/C(=O)Nc2ccccc2N)cc1)N1CCOCC1 (configuration not stated) | 2.2 | 2.4 | 160 | 72 | 44 | 104 | growth at 3 µM [10]: 97%; growth at 10 µM [11]: 83%; growth at 3 µM [12]: 107%; growth at 10 µM [13]: 93% |
| Nc1ccccc1NC(=O)/C=C/c1ccc(C(NCCN2CCOCC2)C(=O)Nc2ccc(C(F)(F)F)cc2)cc1 (configuration not stated) | 1.4 | 3.1 | 86 | 64 | 38 | 116 | GI50 [14]: 1000 nM; IC50 [7]: 460 nM; Activity [15]: Dose-dependent effect; GI50 [16]: 400 nM; IC50 [8]: 60 nM; Activity [17]: Dose-dependent effect; GI50 [18]: 2200 nM; GI50 [19]: 1700 nM; IC50 [9]: 290 nM; GI50 [20]: 1000 nM; Activity [21]: Dose-dependent effect; Activity [22]: Dose-dependent effect; GI50 [23]: 1900 nM |
| Nc1ccccc1NC(=O)/C=C/c1ccc(C(NCCCN2CCOCC2)C(=O)Nc2ccc(C(F)(F)F)cc2)cc1 (configuration not stated) | 1.9 | 1.7 | 139 | 73 | 79 | 130 | – |
| Nc1ccccc1NC(=O)/C=C/c1ccc(C(C(=O)Nc2ccc(C(F)(F)F)cc2)N2CCCC2)cc1 (configuration not stated) | 1.4 | 1.3 | 85 | 62 | 69 | 89 | – |
| CC(C)c1ccc(-c2ccc(NC(=O)C(NCCN3CCCCC3)c3ccc(/C=C/C(=O)Nc4ccccc4N)cc3)cc2)cc1 (configuration not stated) | 1.8 | 2.1 | 77 | 42 | 63 | 130 | – |
| Nc1ccccc1NC(=O)/C=C/c1ccc(C(NCCN2CCCCC2)C(=O)Nc2ccc(C(F)(F)F)cc2)cc1 (configuration not stated) | 2.4 | 0.9 | 163 | 69 | 85 | 77 | – |
| Nc1ccccc1NC(=O)/C=C/c1ccc(C(NCCN2C[C@@H]3C[C@H]2CO3)C(=O)Nc2ccc(OC(F)(F)F)cc2)cc1 (some centres not stated) | 2.6 | 2.4 | 98 | 39 | 63 | 152 | growth at 3 µM [10]: 97%; growth at 10 µM [11]: 82%; growth at 3 µM [12]: 103%; growth at 10 µM [13]: 90% |
| Nc1ccccc1NC(=O)/C=C/c1ccc(C(NCc2ccco2)C(=O)Nc2ccc(C(F)(F)F)cc2)cc1 (configuration not stated) | 0.6 | 1.7 | 19 | 30 | 21 | 36 | – |
| Nc1ccccc1NC(=O)/C=C/c1ccc(C(N)C(=O)Nc2ccc(C(F)(F)F)cc2)cc1 (configuration not stated) | 1 | 1.8 | 31 | 32 | 40 | 73 | – |
| CC(CNC(C(=O)Nc1ccc(-c2ccc(C3CC3)cc2)cc1)c1ccc(/C=C/C(=O)Nc2ccccc2N)cc1)N1CCOCC1 (configuration not stated) | 2.2 | 2 | 161 | 75 | 98 | 196 | – |
| N#Cc1ccc(-c2ccc(NC(=O)C(NCCN3CCCCC3)c3ccc(/C=C/C(=O)Nc4ccccc4N)cc3)cc2)cc1 (configuration not stated) | 1.8 | 1.7 | 128 | 72 | 92 | 157 | – |
| Nc1ccccc1NC(=O)/C=C/c1ccc(C(NCCN2CCCCC2)C(=O)Nc2ccc(-c3ccc(C(F)(F)F)cc3F)cc2)cc1 (configuration not stated) | 1.7 | 1.8 | 110 | 65 | 84 | 153 | – |
| Nc1ccccc1NC(=O)/C=C/c1ccc(C(NCCC2(O)CCOCC2)C(=O)Nc2ccc(C(F)(F)F)cc2)cc1 (configuration not stated) | 0.9 | 1.4 | 55 | 64 | 68 | 96 | – |
| CN(CCN1CCOCC1)C(C(=O)Nc1ccc(OC(F)(F)F)cc1)c1ccc(/C=C/C(=O)Nc2ccccc2N)cc1 (configuration not stated) | 1.6 | 1.5 | 61 | 39 | 71 | 109 | – |
| Nc1ccccc1NC(=O)/C=C/c1ccc(C(C(=O)Nc2ccc(C3CC3)cc2)N2CCCC2)cc1 (configuration not stated) | 1.7 | 1.5 | 100 | 58 | 98 | 148 | – |
| Nc1ccccc1NC(=O)/C=C/c1ccc(C(NCCN2CCCCC2)C(=O)Nc2ccc(OC(F)(F)F)cc2)cc1 (configuration not stated) | 2.9 | 3.4 | 112 | 39 | 40 | 136 | growth at 3 µM [10]: 95%; growth at 10 µM [11]: 61%; growth at 3 µM [12]: 105%; growth at 10 µM [13]: 88% |
| Nc1ccccc1NC(=O)/C=C/c1ccc(C(NCCN2CCSCC2)C(=O)Nc2ccc(C(F)(F)F)cc2)cc1 (configuration not stated) | 0.9 | 1.5 | 71 | 77 | 63 | 95 | – |
| CN(C)CCNC(C(=O)Nc1ccc(C(F)(F)F)cc1)c1ccc(/C=C/C(=O)Nc2ccccc2N)cc1 (configuration not stated) | 2 | 1.4 | 138 | 69 | 93 | 134 | – |
| Nc1ccccc1NC(=O)/C=C/c1ccc(C(NCCN2CCCCC2)C(=O)Nc2ccc(-c3ccc(C4CC4)cc3)cc2)cc1 (configuration not stated) | 2.2 | 2.1 | 143 | 65 | 90 | 187 | growth at 3 µM [10]: 93%; growth at 10 µM [11]: 81%; growth at 3 µM [12]: 103%; growth at 10 µM [13]: 89%; IC50 [7]: 360 nM; IC50 [8]: 50 nM; IC50 [9]: 240 nM |
